Screening data as filed in PubChem.
HTRA1 inhibitor: blocks human HTRA1 serine peptidase; inhibition, % at 5.96 µM; hit rate 0.5% among 340,000; recombinant HTRA1, FP-rhodamine activity-based probe, fluorescence polarization; in the data active = inhibition above about 36%
TDP2 inh: blocks human TDP2 phosphodiesterase activity | O95551 | recombinant TDP2, T5PNP hydrolysis, p-nitrophenol absorbance 415 nm | AID 720702 | inhibition, % at 12.8 µM | hit rate 0.34% among 370,000;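 active = inhibition above the mean of all tested compounds plus 3 SD, set per campaign, cut at about 25% in these data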
Target sequence (O95551 whole entry, looked up): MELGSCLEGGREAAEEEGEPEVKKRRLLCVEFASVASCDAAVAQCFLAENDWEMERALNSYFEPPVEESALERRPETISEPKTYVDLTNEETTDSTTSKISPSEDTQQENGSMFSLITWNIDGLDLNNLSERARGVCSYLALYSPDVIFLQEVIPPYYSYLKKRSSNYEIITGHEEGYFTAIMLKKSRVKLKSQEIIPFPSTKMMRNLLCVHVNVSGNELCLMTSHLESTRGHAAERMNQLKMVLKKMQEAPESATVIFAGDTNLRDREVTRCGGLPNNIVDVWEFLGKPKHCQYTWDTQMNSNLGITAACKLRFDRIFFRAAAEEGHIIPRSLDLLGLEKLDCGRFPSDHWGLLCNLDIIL
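Material: recombinant human TDP2; quantity: TDP2 enzyme at 120 nM final; medium: Tris-HCl pH 7.5 with MgCl2; compound: single concentration, 12.8 µM nominal, with 1% DMSO; incubation: 2 h enzyme incubation at 37 °C; signal: epi absorbance; measure: percent inhibition; benchmarks: high control without enzyme, low control DMSO plus TDP2; repeats: singlicate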
SIAE inh: inhibitors of human sialic acid acetylesterase SIAE | SIAE FP-Rh probe binding, fluorescence polarization | AID 1053197 | hit rate 0.69% among 370,000 | inhibition, % at 9.66 µM;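 active = inhibition above a cutoff: mean of compounds within the control limits plus 3 SD of those, cut at about 17% in these data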
mABHD4 FP: inhibitors of mouse ABHD4; purified mABHD4, FP-Rh probe fluorescence polarization; inhibition, % at 8.92 µM; hit rate 0.54% among 370,000;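 active = inhibition exceeding the mean over every tested compound plus 3 SD, cut at about 30% in these data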
Target sequence (Q8VD66 whole entry, looked up): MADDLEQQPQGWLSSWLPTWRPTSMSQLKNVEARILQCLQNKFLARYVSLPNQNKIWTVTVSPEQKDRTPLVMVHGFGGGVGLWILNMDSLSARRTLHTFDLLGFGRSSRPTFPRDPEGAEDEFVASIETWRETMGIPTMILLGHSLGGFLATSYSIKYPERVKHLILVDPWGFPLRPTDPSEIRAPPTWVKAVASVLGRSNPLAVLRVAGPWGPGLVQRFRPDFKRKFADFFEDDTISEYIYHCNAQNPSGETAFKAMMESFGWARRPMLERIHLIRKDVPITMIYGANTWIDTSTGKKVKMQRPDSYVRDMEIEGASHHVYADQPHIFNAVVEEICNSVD
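system = mouse ABHD4 enzyme, wild type | medium = HEPES pH 7.0, NaCl, Pluronic buffer | also added = FP-Rh probe | incubation = Enzyme–compound pre-incubation 45 min, then probe 60 min, both 25 °C | technique = fluorescence polarization, excitation 525 nm, emission 598 nm, BODIPY TMR filters | controls = S159A mutant high control, sample median low control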
LEDGF integ inh: blocks HIV-1 LEDGF/p75-dependent DNA integration. TR-FRET IN-LEDGF/p75 DNA integration, Eu/Cy5. inhibition, % at 3.7 µM. hit rate 0.64% among 370,000;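 active = inhibition above the screen-wide mean plus 3 SD, cut at about 13% in these data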;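 also: signal is the Cy5 over europium emission ratio at 671 and 618 nm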
TCR-CD3 inh: human TCR-CD3 binding inhibition; hit rate 0.37% among 360,000; TAMRA-labeled TCR probe fluorescence, biochemical; inhibition, % at 9.4 µM; AID 651800;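 also: recombinant mutant TCR 2C K166C tagged with TAMRA read by polarization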
HTRA1 inh conf: HTRA1 (human) inhibition, confirmation; shares compounds with HTRA1 inhibitor; inhibition, % at 5.96 µM; hit rate 66% among 1,600; recombinant HTRA1, FP-rhodamine activity-based probe, fluorescence polarization;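 active = mean inhibition over three repeats above a set limit taken from the earlier primary screen, cut at about 37% in these data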;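 also: inhibitors block probe binding so polarization drops and inhibition rises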
BSA probe FL: BSA probe counter-screen for TCR-CD3 inhibitors; TAMRA-labeled BSA probe fluorescence counterscreen; hit rate 10% among 1,200; shares compounds with TCR-CD3 inh; inhibition, % at 9.4 µM; in the data active = inhibition above about 23%
TCR-CD3 inh conf: confirmation of human TCR-CD3 interaction inhibitors. shares compounds with TCR-CD3 inh. TAMRA-labeled TCR probe fluorescence binding assay. inhibition, % at 9.4 µM. hit rate 48% among 1,200
ABHD4 confirm: confirmation of mouse ABHD4 inhibitors; shares compounds with mABHD4 FP; purified mABHD4, FP-Rh probe fluorescence polarization; inhibition, % at 8.92 µM; hit rate 55% among 1,800; AID 720658;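 active = mean inhibition across replicates above the hit cutoff set in the primary screen, cut at about 30% in these data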
Of the large screens only hits and unclear results are named; the others gave an inactive call (follow-up assays come after a bar, where shown); ! = not active in a repeat. Compounds with a hit are over-represented: about 2.2% of the library has one in this group of screens. Rule as the data show it, unless noted: active = inhibition above about 19%; inactive = the rest.

C=CCN1CCc2cccc3c2[C@H]1Cc1ccc(O)c(O)c1-3	HTRA1 inhibitor 63.2, mABHD4 FP 44.5 | HTRA1 inh conf 79.8 | ABHD4 confirm inactive
O=C(COC(=O)Cc1ccccc1)NC(=O)NC1CCCCC1	HTRA1 inhibitor 36.4 | HTRA1 inh conf 37.7
O=C(COC(=O)Cc1ccccc1)NC12CC3CC(CC(C3)C1)C2	none
COc1ccc(CCNCC2CCCO2)cc1 (centres undefined)	none
O=C1NC(=O)N(c2cccc(Cl)c2)C(=O)/C1=C\c1ccc(Sc2nc3ccccc3[nH]2)o1	LEDGF integ inh 19.5
CCOc1ccc(-n2c(O)c(C=Nc3ccc(N(CC)CC)cc3)c(=O)[nH]c2=O)cc1	none
CN1CCC2(CC1)C(C#N)=C(N)NC(S)=C2C#N	TDP2 inh 30.4!
CC(=O)NCC1=C(c2cccc3ccccc23)C[C@@H]2CC[C@H]1N2Cc1ccco1	none
CCn1nc(/C=C/c2ccccc2)nc2c(=O)n(C)c(=O)nc1-2	TDP2 inh 79.2 (no result: HTRA1 inhibitor)
C[C@@H]1CN([C@H](C)CO)C(=O)CCCn2nncc2CO[C@H]1CN(C)C(=O)Oc1ccc2ccccc2c1	none
O=C1NC(=O)N(Cc2ccc(F)cc2)C(=O)/C1=C\c1ccc([N+](=O)[O-])s1	HTRA1 inhibitor 42.6
COc1ccccc1CCNCc1cc2c(cc1[N+](=O)[O-])OCO2	HTRA1 inhibitor 42.2 | HTRA1 inh conf inactive
Oc1ccccc1/C=N/NP(=S)(c1ccccc1)c1ccccc1	none
Oc1ccc(/C=N/NP(=S)(c2ccccc2)c2ccccc2)cc1O	HTRA1 inhibitor 57.8 | HTRA1 inh conf 61.9
O=C1NC(=O)N(c2ccccc2)C(=O)/C1=C/c1ccc(Sc2ccccc2)o1	none (no result: TDP2 inh, SIAE inh, mABHD4 FP, LEDGF integ inh, TCR-CD3 inh)
O=C1NC(=O)N(c2ccccc2F)C(=O)/C1=C/c1ccc(Sc2nc3ccccc3[nH]2)o1	LEDGF integ inh 22.4
CN(C)[C@@H]1C(=O)C(C(N)=O)=C(O)[C@@]2(O)C(=O)C3=C(O)c4c(O)cccc4[C@@](C)(O)[C@H]3[C@H](O)[C@@H]12	HTRA1 inhibitor 50.8, mABHD4 FP 63.1, LEDGF integ inh 60.6, TCR-CD3 inh 45.5 | HTRA1 inh conf inactive | BSA probe FL inactive | TCR-CD3 inh conf 27.4
O=C1NC(=O)N(Cc2ccco2)C(=O)/C1=C\c1cccn1CCOc1ccc(Cl)cc1	LEDGF integ inh 61.4
Brc1csc(N2CCNCC2)n1	none (no result: HTRA1 inhibitor, TCR-CD3 inh)
CC(C)[C@H]1C(=O)N2CCC[C@H]2[C@]2(O)O[C@](NC(=O)[C@@H]3C=C4c5cccc6[nH]cc(c56)C[C@H]4N(C)C3)(C(C)C)C(=O)N12	none (no result: TDP2 inh, SIAE inh, mABHD4 FP, LEDGF integ inh, TCR-CD3 inh)
Oc1ccc(/C=N/NP(=S)(c2ccccc2)c2ccccc2)c(O)c1O	HTRA1 inhibitor 74.7 | HTRA1 inh conf 85.0
CCN1C(=O)C(=C2C=C(C)N(Cc3ccco3)C(C)=C2)C(=O)N(CC)C1=S	none
CC(C)C[C@H]1C(=O)N2CCCC2[C@]2(O)O[C@](NC(=O)[C@@H]3C=C4c5cccc6[nH]cc(c56)CC4N(C)C3)(C(C)C)C(=O)N12 (some centres undefined)	HTRA1 inhibitor 45.2 (no result: TDP2 inh, SIAE inh, mABHD4 FP, LEDGF integ inh, TCR-CD3 inh)
COc1cccc(-n2c(/C=C/c3ccc(O)c(O)c3)nc3ccccc3c2=O)c1	HTRA1 inhibitor 57.9 | HTRA1 inh conf 46.8
COC(=O)C1=COC(C)C2CN3CCc4c([nH]c5cc(OC)ccc45)C3CC12 (centres undefined)	none (no result: HTRA1 inhibitor)
O=C(NC(Cc1ccccc1)P(=O)(O)Oc1ccccc1)OCc1ccccc1 (centres undefined)	none (no result: HTRA1 inhibitor, TCR-CD3 inh)
Cn1ccnc1P(=S)(c1nccn1C)c1nccn1C	HTRA1 inhibitor 70.5 | HTRA1 inh conf 106.2
COc1ccc(NC(=S)N2Cc3ccccc3-n3nncc3C2)c(OC)c1	none
COc1ccc(/C=C2/C(=O)N(Cc3ccco3)C(=O)N(C(C)C)C2=O)cc1	LEDGF integ inh 32.8
CC[C@H](C)/C=C(C)/C=C/C1=CC2=C(Cl)C(=O)[C@](C)(OC(C)=O)C(=O)C2=CO1	HTRA1 inhibitor 70.4 (no result: TDP2 inh, SIAE inh, mABHD4 FP, LEDGF integ inh, TCR-CD3 inh)
O=C(O)c1cccc2c1NC(C(=O)O)C1CC(Sc3ccccc3[N+](=O)[O-])C(Cl)C21 (centres undefined)	HTRA1 inhibitor 92.8, SIAE inh 61.3, mABHD4 FP 82.2, LEDGF integ inh 52.3, TCR-CD3 inh 37.4 | HTRA1 inh conf 59.6
CC(C)C(NC(=O)OCc1ccccc1)P(=O)(Oc1ccccc1)Oc1ccccc1 (centres undefined)	none (no result: HTRA1 inhibitor, TCR-CD3 inh)
COC(=O)C1=C(c2ccc(OCc3ccccc3)c(F)c2)C[C@@H]2CC[C@H]1N2C	none
CN=C1CN=C(c2ccc[nH]2)c2cc(Cl)ccc2N1	none (no result: HTRA1 inhibitor, TCR-CD3 inh)
COc1ccc(-n2c(/C=C/c3ccc(O)c(OC)c3)nc3ccccc3c2=O)cc1	none
CCC1CN1P(=O)(Oc1ccc(Cl)cc1)N1CC1CC (centres undefined)	none
CCN(CC)c1ccc(N=Cc2c(O)n(-c3ccccc3)c(=O)[nH]c2=O)cc1	HTRA1 inhibitor 40.0, mABHD4 FP 67.0 | HTRA1 inh conf inactive | ABHD4 confirm inactive
CCOc1cccc(OCC)c2c(C)[n+](CC3CCCO3)c(C)c1-2 (centres undefined)	HTRA1 inhibitor 49.9 (no result: TDP2 inh, SIAE inh, mABHD4 FP, LEDGF integ inh, TCR-CD3 inh)
COC(=O)C1=C(c2ccc(F)cc2OCc2ccccc2)C[C@@H]2CC[C@H]1N2C(=O)NCCN1CCOCC1	LEDGF integ inh 19.4
COc1ccc(-n2nnnc2C(CCSC)N2CCC(n3c(=O)[nH]c4ccccc43)CC2)cc1 (centres undefined)	none (no result: HTRA1 inhibitor)
CCCCCCC(Cl)(Cn1ccnc1)c1ccccc1 (centres undefined)	none
CCn1nc(-c2cccs2)nc2c(=O)n(C)c(=O)nc1-2	none (no result: TDP2 inh, SIAE inh, mABHD4 FP, LEDGF integ inh, TCR-CD3 inh)
